Assay results reported in ChEMBL document CHEMBL1649494, “Hypersusceptibility to azole antifungals in a clinical isolate of Candida glabrata with reduced aerobic growth” (2009).
Values after ≈ are worked out from the molar mass of the structure shown.

Columns and labels:
Type in all cases: functional
Nakaseomyces glabratus [1] = experiment: Antifungal activity against Candida glabrata isolate 22853 at 10 ug after 48 hrs by disk diffusion method; conditions: isolate 22853, 48 h, read-out: DIZ
Nakaseomyces glabratus [2] = experiment: Antifungal activity against Candida glabrata isolate 22852 by Etest method
Summary of the method: (§1)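 MIC by Etest strips on Casitone agar plates (pH 7.2, chloramphenicol-supplemented), run per manufacturer's recommendations; isolates maintained on YEPD agar by regular passage.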

Nakaseomyces glabratus [3] = experiment: Antifungal activity against Candida glabrata isolate 21231 by Etest method; summary of the method: as §1
Nakaseomyces glabratus [4] = experiment: Antifungal activity against Candida glabrata isolate 21231 at 10 ug after 48 hrs by disk diffusion method; conditions: isolate 21231, 48 h, read-out: DIZ
Nakaseomyces glabratus [5] = experiment: Antifungal activity against Candida glabrata isolate 22853 by Etest method; summary of the method: as §1
Nakaseomyces glabratus [6] = experiment: Antifungal activity against Candida glabrata isolate 22852 at 10 ug after 48 hrs by disk diffusion method; conditions: isolate 22852, 48 h, read-out: DIZ
Nakaseomyces glabratus [7] = experiment: Antifungal activity against Candida glabrata isolate 22852 at 15 ug after 48 hrs by disk diffusion method; conditions: isolate 22852, 48 h, read-out: DIZ
Nakaseomyces glabratus [8] = experiment: Antifungal activity against Candida glabrata isolate 21231 at 15 ug after 48 hrs by disk diffusion method; conditions: isolate 21231, 48 h, read-out: DIZ
Nakaseomyces glabratus [9] = experiment: Antifungal activity against Candida glabrata isolate 22853 at 15 ug after 48 hrs by disk diffusion method; conditions: isolate 22853, 48 h, read-out: DIZ

Row | Structure (SMILES) | zone of inhibition at 10 µg/disc (Nakaseomyces glabratus [1]) | MIC (Nakaseomyces glabratus [2]) | MIC (Nakaseomyces glabratus [3]) | zone of inhibition at 10 µg/disc (Nakaseomyces glabratus [4]) | MIC (Nakaseomyces glabratus [5]) | zone of inhibition at 10 µg/disc (Nakaseomyces glabratus [6]) | zone of inhibition at 15 µg/disc (Nakaseomyces glabratus [7]) | zone of inhibition at 15 µg/disc (Nakaseomyces glabratus [8]) | zone of inhibition at 15 µg/disc (Nakaseomyces glabratus [9])
1 | C[C@@H]1[C@H](O)[C@@H](C)/C=C/C=C/C=C/C=C/C=C/C=C/C=C/[C@H](O[C@@H]2O[C@H](C)[C@@H](O)[C@H](N)[C@@H]2O)C[C@@H]2O[C@](O)(C[C@@H](O)C[C@@H](O)[C@H](O)CC[C@@H](O)C[C@@H](O)CC(=O)O[C@H]1C)C[C@H](O)[C@H]2C(=O)O [AMPHOTERICIN B] | 31 mm | 0.032 µg/mL (≈ 0.0346 µM) | 0.047 µg/mL (≈ 0.0509 µM) | 27 mm | 0.047 µg/mL (≈ 0.0509 µM) | 40 mm |  |  | 
2 | CC(=O)N1CCN(c2ccc(OCC3COC(Cn4ccnc4)(c4ccc(Cl)cc4Cl)O3)cc2)CC1 (configuration not stated) [KETOCONAZOLE] | 16 mm |  |  | 33 mm |  | 50 mm |  |  | 
3 | OC(Cn1cncn1)(Cn1cncn1)c1ccc(F)cc1F [FLUCONAZOLE] |  | 0.94 µg/mL (≈ 3.07 µM) | 6 µg/mL (≈ 19.6 µM) |  | > 256 µg/mL |  | 50 mm | 21 mm | 0 mm
4 | Clc1ccc(COC(Cn2ccnc2)c2ccc(Cl)cc2Cl)cc1 (configuration not stated) [ECONAZOLE] | 13 mm |  |  | 25 mm |  | 50 mm |  |  | 
5 | Clc1ccccc1C(c1ccccc1)(c1ccccc1)n1ccnc1 [CLOTRIMAZOLE] | 12 mm |  |  | 25 mm |  | 50 mm |  |  | 
6 | Clc1ccc(COC(Cn2ccnc2)c2ccc(Cl)cc2Cl)c(Cl)c1 (configuration not stated) [MICONAZOLE] | 0 mm |  |  | 21 mm |  | 35 mm |  |  | 
7 | C[C@@H](c1ncncc1F)[C@](O)(Cn1cncn1)c1ccc(F)cc1F [VORICONAZOLE] |  | 0.003 µg/mL (≈ 0.00859 µM) | 0.047 µg/mL (≈ 0.135 µM) |  | 4 µg/mL (≈ 11.5 µM) |  |  |  | 
